ATG4B inhibitor = inhibitors of human ATG4B cysteine protease; ATG4B cleavage of LC3-PLA2, NBD-HPC fluorescence, 1 h; Q9Y4P1; inhibition, % at 8.33 µM; AID 504462; hit rate 0.51% among 340,000; in the data active = inhibition above about 40%
Target sequence (Q9Y4P1 whole entry, looked up): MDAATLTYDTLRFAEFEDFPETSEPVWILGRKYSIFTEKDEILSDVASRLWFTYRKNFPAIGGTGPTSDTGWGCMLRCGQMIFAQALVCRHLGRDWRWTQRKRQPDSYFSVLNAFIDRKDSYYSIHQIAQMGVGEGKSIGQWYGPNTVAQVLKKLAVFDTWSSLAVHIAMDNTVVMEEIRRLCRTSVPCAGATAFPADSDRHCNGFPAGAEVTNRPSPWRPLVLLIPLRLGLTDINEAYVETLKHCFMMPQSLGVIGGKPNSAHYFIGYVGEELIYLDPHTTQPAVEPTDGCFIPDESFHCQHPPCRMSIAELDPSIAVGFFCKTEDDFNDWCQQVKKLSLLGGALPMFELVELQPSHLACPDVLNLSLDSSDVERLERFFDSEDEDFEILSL
NALP1 yeast inh = inhibitors of NALP1 inflammasome in yeast | S. cerevisiae NALP1/ASC/caspase-1 growth, X-gal OD620, 72 h | inhibition, % at 10 µM | hit rate 0.61% among 280,000; in the data active = inhibition mostly above about 24%, no sharp cut-off; inactive = mostly below about 32%
Calb FLC = C. albicans growth modulation with fluconazole; C. albicans CaCi-2 (fluconazole-resistant clinical isolate) + fluconazole, Alamar Blue growth, 48 h; growth inhibition, % (concentration not given with the values); hit rate 0.57% among 300,000; AID 1979;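 active = growth inhibition above about 58% in most replicates, limit read from the data, passing the limit was not always enough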;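 note: all wells also contain fluconazole at 8 µg/ml as a sub-toxic cotreatment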
NALP3 yeast inh = inhibitors of NALP3 inflammasome in yeast; Yeast reconstituted NLRP3/ASC/caspase-1, beta-gal luminescence, 24 h; hit rate 0.39% among 330,000; inhibition, % at 10 µM;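 active = inhibition of 50% or more; inactive = inhibition below 50%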
UCH37 inh = blocks the human deubiquitinase UCH37; Q9Y5K5; purified proteasome/UCH37, Ub-AMC cleavage fluorescence; inhibition, % (no concentration beside the values); hit rate 0.33% among 330,000; AID 588478;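 active = mean inhibition over replicate wells above about 20%, limit read from the data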
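system = Proteasome-associated human UCH37 deubiquitinase | amount = 0.15 nM proteasome as dispensed | medium = pH 7.4 Tris-HCl (50 mM) with ovalbumin, ATP-MgCl2, DTT | incubation = 30 min preincubation with enzyme, 25 min cleavage at room temperature | detection = AMC fluorescence 355/460 nm | read-out basis = percent inhibition | controls = no-proteasome and no-compound wells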
ALR H2O2 inh = inhibitors of human sulfhydryl oxidase ALR | P55789 | purified ALR, DTT oxidation, H2O2 HRP-luminol luminescence | inhibition, % (no concentration beside the values) | hit rate 3.8% among 290,000;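 active = mean replicate inhibition above about 79%, with every replicate also reaching it, limit read from the data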
ATG4B conf = ATG4B (human) inhibition, single-dose confirmed | shares compounds with ATG4B inhibitor | ATG4B protease fluorescent substrate cleavage assay | inhibition, % at 8.33 µM | hit rate 92% among 320; in the data active = inhibition above about 39%
PLA2 ctr = inhibits human PLA2, flagging false ATG4B inhibitors; shares compounds with ATG4B inhibitor; inhibition, % at 8.33 µM; hit rate 66% among 1,600; purified PLA2, NBD-C6-HPC fluorescence, 45 min; AID 588402; in the data active = inhibition above about 50%
Hits are given with their value; – = inactive; ? = inconclusive; · = not tested or not shown. In the library only some 4.8% were active in any assay of this set; here they are far more common.

SMILES	ATG4B inhibitor	NALP1 yeast inh	Calb FLC	NALP3 yeast inh	UCH37 inh	ALR H2O2 inh	PLA2 ctr	others
O=Cc1ccc(OCc2cccc(C(F)(F)F)c2)cc1O	57	–	–	–	–	–	77
c1ccc(CCNc2nc3ccccc3n3nnnc23)cc1	–	–	–	–	–	–	·
Cc1ccc(NC(=O)CCC(=O)NN=Cc2ccco2)c(C)c1	·	·	·	·	–	·	·
CCOC(=O)c1ccc(NC(=O)c2ccccc2[N+](=O)[O-])cc1	–	–	–	–	–	–	·
CN(C)CCCn1c2c(c(SCC(=O)Nc3ccc4c(c3)OCO4)nc1=O)CCCC2	–	·	–	–	–	?	·
NC(=O)c1cc2c(s1)-c1cc(Cl)ccc1SC2	44	·	–	–	–	–	–
COc1cnc(SCc2c(Cl)cccc2Cl)nc1Cl	50	–	–	–	–	–	–	ATG4B conf=59
CCc1ccc(C(CNC(=O)c2ccc3c(=O)n(-c4ccccc4F)c(=S)[nH]c3c2)N(C)C)cc1 (configuration not stated)	70	–	–	–	–	–	83
COc1cccc(Cn2cc(-c3cccc(C(F)(F)F)c3)nn2)c1	50	–	–	–	–	–	68
CC(=NNC(=O)CN1CCN(S(=O)(=O)c2ccc(C)cc2)CC1)c1ccco1	·	·	·	·	–	·	·
COc1ccccc1/C=C/C=NNC(=O)CN1CCN(Cc2ccccc2)CC1	·	·	·	·	–	·	·
COc1cccc(CNc2cc(CSc3ccc(Cl)cc3)nc(C)n2)c1	54	–	–	–	–	–	63
Cc1ncoc1C(=O)Nc1ncc([N+](=O)[O-])s1	–	–	–	–	–	·	·
Cc1ccc(-c2nc(CS(=O)(=O)CC(=O)NC3CC3)c(C)o2)cc1	–	–	–	–	–	–	·
Cc1ccc(-c2cc(C(=O)O)c3sc(N4CCCCC4)nc3n2)cc1	40	–	–	–	–	98	–
C=CCc1ccc(OCCOc2cccc(C=Nn3cnnc3)c2)c(OC)c1	·	·	·	·	–	·	·
O=c1c2ccccc2nc(/C=C/c2c[nH]c3ccccc23)n1-c1ccc([N+](=O)[O-])cc1	57	–	–	–	·	–	–
CN(C)CCCNC(=O)c1ccc(C=NO)nc1	·	·	·	·	–	·	·
CCc1nc(N2CCN(C(=O)c3ccco3)CC2)c2c3c(sc2n1)CCCC3	78	–	–	–	–	–	86
O=C(O)c1cc(Cl)c(Cl)cc1C(=O)N(Cc1ccccc1)Cc1ccccc1	43	–	–	–	–	–	52
CCOC(=O)c1sc(NC(=O)CCSC)nc1C	–	–	–	–	–	–	·
O=C(O)CCn1cc(/C=C\C(=O)c2ccc(Cl)cc2)c(-c2cccc(Br)c2)n1	46	–	–	–	–	?	–	ATG4B conf=69
O=C(Nc1nc(-c2cccc([N+](=O)[O-])c2)cs1)c1cccc([N+](=O)[O-])c1C(=O)O	79	–	–	–	–	–	82
Cc1ccc(O)c(O)c1	·	·	–	·	·	–	·
CC(=NNc1nncc2ccccc12)c1ccc(O)cc1	·	·	·	·	–	·	·
SMILES	ATG4B inhibitor	NALP1 yeast inh	Calb FLC	NALP3 yeast inh	UCH37 inh	ALR H2O2 inh	PLA2 ctr	others
CCOc1ccc(S(=O)(=O)N(CCO)CCO)cc1-c1nc2c(C(C)(C)C)nn(C)c2c(=O)[nH]1	–	–	–	–	–	–	·
NC(=O)Cc1ccc(C(=O)c2ccc(Cl)cc2)s1	57	–	–	–	–	–	51
O=C1NC(=S)S/C1=C\c1ccc(SCc2ccccc2)o1	40	–	·	·	–	–	56
CC(=O)c1c(C)n(-c2ccccc2)c2ccc(OCC(N)=O)cc12	47	–	–	–	–	·	52
CCCCn1c(=O)[nH]c(=O)c2c1nc(-c1ccc3ccccc3c1)n2CC	–	–	–	–	–	–	·
Cc1cccc(C)c1-n1cccc1/C=C1\SC(=S)N(c2cccc(C(=O)O)c2)C1=O	91	–	–	–	–	–	85
